Test results as given in ChEMBL document CHEMBL1255259, “Phosphorothioate-modified oligodeoxynucleotides inhibit human cytomegalovirus replication by blocking virus entry” (Antimicrob Agents Chemother, 2008).
Activity calls are given as the source filed them. The rule behind the calls is not given here.

Tests used:
Human betaherpesvirus 5 [1] = assay: Antimicrobial activity against Human cytomegalovirus AD169 infected in compound pretreated HELF assessed as inhibition of viral replication measured after 6 days post-infection; assay type: functional, organism-based; conditions: Human betaherpesvirus 5, AD169, HELF
Method in brief: (§1)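 HELF pretreated with ODN 1 h before infection with HCMV AD169 (MOI 1); ODN kept in medium after 2 h adsorption at 37°C. At 6 days p.i., cells plus supernatants sonicated and titrated by plaque assay on HELF; plaques counted microscopically, expressed as PFU/ml (log10) or % of control. IC50/IC90 by linear regression; duplicate wells, three independent experiments, means ± SD.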

Human betaherpesvirus 5 [2] = assay: Antimicrobial activity against 0.1 uM compound pretreated Human cytomegalovirus AD169 infected in HELF assessed as reduction in viral titer at 4 degC; assay type: functional, organism-based
Method in brief: (§2)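 HCMV AD169 (10^4 PFU) incubated with ODN at 0.1 μM at 4 or 37°C for various times; samples then diluted to bring ODN below an antivirally active level; residual infectivity titrated by plaque assay on HELF. Means ± SD of three independent experiments.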

Human betaherpesvirus 5 [3] = assay: Antimicrobial activity against Human cytomegalovirus AD169 infected in 0.1 uM compound pretreated HELF assessed as inhibition of viral replication measured after 6 days post-infection; assay type: functional, organism-based; method in brief: as §1
[4] = Cytotoxicity against HELF assessed as cell viability by MTT assay after 6 days at <=10 uM; assay type: cell-based; conditions: human, 144 h
Method in brief: (§3)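 HELF exposed to rising ODN concentrations (up to 10 μM) for 6 days; viable cells measured by MTT. CC50 taken as concentration that cuts viability to 50%.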

[5] = Cytotoxicity against HELF assessed as cell viability after 6 days by MTT assay; assay type: cell-based; conditions: human, HELF cells; method in brief: as §3
Human betaherpesvirus 5 [6] = assay: Antimicrobial activity against 0.1 uM compound pretreated Human cytomegalovirus AD169 infected in HELF assessed as reduction in viral titer 37 degC; assay type: functional, organism-based; method in brief: as §2
Human betaherpesvirus 5 [7] = assay: Antimicrobial activity against Human cytomegalovirus AD169 infected in 1 uM compound pretreated HELF assessed as inhibition of viral replication measured after 6 days post-infection; assay type: functional, organism-based; method in brief: as §1

IC50 (Human betaherpesvirus 5 [1]): 0.14 µM | IC90 (Human betaherpesvirus 5 [1]): 3.6 µM
SMILES: Cc1cn([C@H]2C[C@H](OP(=O)(O)OC[C@H]3O[C@@H](n4ccc(N)nc4=O)[C@H](O)[C@@H]3OP(=O)(O)OC[C@H]3O[C@@H](n4cnc5c(=O)[nH]c(N)nc54)[C@H](O)[C@@H]3OP(=O)(O)OC[C@H]3O[C@@H](n4cc(C)c(=O)[nH]c4=O)C[C@@H]3OP(=O)(O)OC[C@H]3O[C@@H](n4ccc(N)nc4=O)[C@H](O)[C@@H]3OP(=O)(O)OC[C@H]3O[C@@H](n4cnc5c(=O)[nH]c(N)nc54)[C@H](O)[C@@H]3OP(=O)(O)OC[C@H]3O[C@@H](n4cnc5c(=O)[nH]c(N)nc54)[C@H](O)[C@@H]3OP(O)(=S)OC[C@H]3O[C@@H](n4cnc5c(=O)[nH]c(N)nc54)[C@H](O)[C@@H]3OP(O)(=S)OC[C@H]3O[C@@H](n4cnc5c(=O)[nH]c(N)nc54)[C@H](O)[C@@H]3OP(O)(=S)OC[C@H]3O[C@@H](n4cnc5c(=O)[nH]c(N)nc54)[C@H](O)[C@@H]3OP(O)(=S)OC[C@H]3O[C@@H](n4cnc5c(=O)[nH]c(N)nc54)[C@H](O)[C@@H]3OP(O)(O)=S)[C@@H](COP(=O)(O)O[C@H]3[C@@H](O)[C@H](n4cnc5c(N)ncnc54)O[C@@H]3COP(=O)(O)O[C@H]3[C@@H](O)[C@H](n4cnc5c(=O)[nH]c(N)nc54)O[C@@H]3COP(=O)(O)O[C@H]3[C@@H](O)[C@H](n4ccc(N)nc4=O)O[C@@H]3COP(=O)(O)O[C@H]3[C@@H](O)[C@H](n4cnc5c(N)ncnc54)O[C@@H]3COP(=O)(O)O[C@H]3[C@@H](O)[C@H](n4cnc5c(=O)[nH]c(N)nc54)O[C@@H]3COP(=O)(O)O[C@H]3[C@@H](O)[C@H](n4cnc5c(=O)[nH]c(N)nc54)O[C@@H]3COP(=O)(O)O[C@H]3[C@@H](O)[C@H](n4cnc5c(=O)[nH]c(N)nc54)O[C@@H]3COP(O)(=S)O[C@H]3[C@@H](O)[C@H](n4cnc5c(=O)[nH]c(N)nc54)O[C@@H]3COP(O)(=S)O[C@H]3[C@@H](O)[C@H](n4cnc5c(=O)[nH]c(N)nc54)O[C@@H]3CO)O2)c(=O)[nH]c1=O (stereo partly drawn)
inhibition (Human betaherpesvirus 5 [2]): inactive | inhibition (Human betaherpesvirus 5 [3]): Active | Activity [4]: Non-toxic | CC50 at 144 h [5]: > 10 µM | inhibition (Human betaherpesvirus 5 [6]): inactive | inhibition (Human betaherpesvirus 5 [7]): Active
